Source: ChEMBL document CHEMBL5257107 (Bioorg Med Chem Lett, 2023)

Test: Cytotoxicity against human IMR-32 cells assessed as reduction in cell viability measured after 24 hrs by celltiter-glo-based assay
Format: toxicity
In short: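 Human IMR32 neuroblastoma cells were exposed to compound for 24 h. Viability was then read by CellTiter-Glo luminescence.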

Row | SMILES | IC50 at 24 h [µM]
1 | O=C(O)CCCN[C@H]1CS(=O)(=O)C[C@@H]1S(=O)(=O)c1ccc(Cl)c(Cl)c1 | > 20
2 | O=C(O)CCCCCN[C@H]1CS(=O)(=O)C[C@@H]1S(=O)(=O)c1ccc(Cl)c(Cl)c1 | > 20
3 | CC(C)CN[C@H]1CS(=O)(=O)C[C@@H]1C(=O)Nc1ccc(Cl)c(Cl)c1 | > 20
